Measured values reported in ChEMBL document CHEMBL4371102, “Tricholopardins A and B, Anti-inflammatory Terpenoids from the Fruiting Bodies of Tricholoma pardinum” (J Nat Prod, 2019).
Peptide text beside a SMILES is read from it. * marks the point of attachment. Cbz = O=C(OCc1ccccc1)*

Assays:
RAW264.7 [1] = test: Anti-inflammatory activity against mouse RAW264.7 cells assessed as inhibition of LPS-stimulated NO production after 18 hrs by Griess reagent based assay; format: functional, cell-based; conditions: RAW264.7, 18 h
Outline: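 RAW264.7 cells were seeded at 2 × 10^5 cells/well in RPMI 1640 with 10% FBS (37 °C, 5% CO2) and preincubated 24 h. They were then exposed 18 h to serial dilutions up to 25 μM (DMSO stock diluted in medium) with LPS 1 μg/mL. Supernatant was mixed 1:1 with Griess reagent for 5 min, and absorbance was read at 570 nm, in triplicate. MG-132 served as positive control.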

THP-1 [2] = test: Anti-inflammatory activity against human THP1 cells assessed as inhibition of LPS-stimulated TNFalpha production preincubated for 30 mins followed by LPS addition and measured after 24 hrs by ELISA; format: functional, cell-based
Outline: (§1)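 Cells kept at 37 °C in 5% CO2 with 10% heat-inactivated FBS and 1% penicillin: RAW264.7 in DMEM, THP-1 in RPMI 1640. Cells were pretreated 30 min with compound (2.5–20 μM, from DMSO solution) or dexamethasone (5 μM, positive control), then stimulated with LPS 1 μg/mL for 24 h. Supernatant TNF-α, IL-1β and PGE2 were measured by ELISA. Mean ± SD, n = 3; one-way ANOVA with Dunnett's T3 and two-tailed t test.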

RAW264.7 [3] = test: Anti-inflammatory activity against mouse RAW264.7 cells assessed as inhibition of LPS-stimulated IL-1beta production at 20 uM preincubated for 30 mins followed by LPS addition and measured after 24 hrs by ELISA relative to control; format: functional; outline: as §1
THP-1 [4] = test: Anti-inflammatory activity against human THP1 cells assessed as inhibition of LPS-stimulated PGE2 production preincubated for 30 mins followed by LPS addition and measured after 24 hrs by ELISA; format: functional, cell-based; outline: as §1
RAW264.7 [5] = test: Anti-inflammatory activity against mouse RAW264.7 cells assessed as inhibition of LPS-stimulated TNFalpha production at 20 uM preincubated for 30 mins followed by LPS addition and measured after 24 hrs by ELISA relative to control; format: functional; outline: as §1
THP-1 [6] = test: Anti-inflammatory activity against human THP1 cells assessed as inhibition of LPS-stimulated TNFalpha production at 20 uM preincubated for 30 mins followed by LPS addition and measured after 24 hrs by ELISA relative to control; format: functional; outline: as §1
THP-1 [7] = test: Anti-inflammatory activity against human THP1 cells assessed as inhibition of LPS-stimulated IL-1beta production preincubated for 30 mins followed by LPS addition and measured after 24 hrs by ELISA; format: functional, cell-based; outline: as §1
THP-1 [8] = test: Anti-inflammatory activity against human THP1 cells assessed as inhibition of LPS-stimulated IL-1beta production at 20 uM preincubated for 30 mins followed by LPS addition and measured after 24 hrs by ELISA relative to control; format: functional; outline: as §1
RAW264.7 [9] = test: Anti-inflammatory activity against mouse RAW264.7 cells assessed as inhibition of LPS-stimulated PGE2 production preincubated for 30 mins followed by LPS addition and measured after 24 hrs by ELISA; format: functional, cell-based; outline: as §1
[10] = Cytotoxicity against mouse RAW264.7 cells assessed as cell viability up to 20 uM by MTS assay relative to control; format: cell-based; conditions: read-out: Activity
Outline: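 RAW264.7 macrophages were grown in DMEM with 10% heat-inactivated FBS and 1% penicillin (37 °C, 5% CO2), detached with trypsin-EDTA and seeded in 96-well plates. At 80% confluence they were treated with compound at 2.5–20 μM (dissolved in DMSO). Viability was read by MTS following the kit instructions.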

RAW264.7 [11] = test: Anti-inflammatory activity against mouse RAW264.7 cells assessed as inhibition of LPS-stimulated TNFalpha production preincubated for 30 mins followed by LPS addition and measured after 24 hrs by ELISA; format: functional, cell-based; outline: as §1
RAW264.7 [12] = test: Anti-inflammatory activity against mouse RAW264.7 cells assessed as inhibition of LPS-stimulated IL-1beta production preincubated for 30 mins followed by LPS addition and measured after 24 hrs by ELISA; format: functional, cell-based; outline: as §1
RAW264.7 [13] = test: Anti-inflammatory activity against mouse RAW264.7 cells assessed as inhibition of LPS-stimulated PGE2 production at 20 uM preincubated for 30 mins followed by LPS addition and measured after 24 hrs by ELISA relative to control; format: functional; outline: as §1

| IC50 (RAW264.7 [1]) [nM] | Compound | inhibition (THP-1 [2]) | inhibition at 20 µM (RAW264.7 [3]) [%] | inhibition (THP-1 [4]) | inhibition at 20 µM (RAW264.7 [5]) [%] | inhibition at 20 µM (THP-1 [6]) [%] | inhibition (THP-1 [7]) | inhibition at 20 µM (THP-1 [8]) [%] | inhibition (RAW264.7 [9]) | viability [10] [%] | inhibition (RAW264.7 [11]) | inhibition (RAW264.7 [12]) | inhibition at 20 µM (RAW264.7 [13]) [%] |
| --- | --- | --- | --- | --- | --- | --- | --- | --- | --- | --- | --- | --- | --- |
| 80 | CC1=C(C=O)C(C)(C)[C@H](CC[C@H]2CC[C@]3(OC2)O[C@@]2(O)CC[C@]3(C)OC2(C)C)CC1 | Dose-dependent effect | 94.3 | Dose-dependent effect | 70.9 | 99.9 | Dose-dependent effect | 99.3 | Dose-dependent effect | 60 | Dose-dependent effect | Dose-dependent effect | 92.5 |
| 16200 | C=C1CC[C@@H](CCO)C(C)(C)[C@H]1C/C=C1/C(=O)OC[C@@H]1O |  |  |  |  |  |  |  |  |  |  |  |  |
| 160 | CC(C)C[C@@H](C=O)NC(=O)[C@H](CC(C)C)NC(=O)[C@H](CC(C)C)NC(=O)OCc1ccccc1 [MG-132] (Cbz-Leu-Leu-Leu-aldehyde) |  |  |  |  |  |  |  |  |  |  |  |  |
